This is an account of results in ChEMBL document CHEMBL4665761, “Optimizing the Benefit/Risk of Acetyl-CoA Carboxylase Inhibitors through Liver Targeting” (J Med Chem, 2020).

In brackets after ≈: the same amount, converted by molar mass.

A short description of data set [1]: AUC (0 to 24 hrs) in Wistar-Hannover rat plasma at 1 mg/kg, iv and measured up to 24 hrs by LC/MS-MS analysis. It is filed as ADME, organism-based. The arrangement: route intravenous, dose 1 mg/kg, time <=24. The essentials: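 Male Wistar-Hannover rats (240–350 g) with jugular vein cannulas were given 1 mg/kg IV at 2 mL/kg. Vehicle, depending on compound, was 10% DMSO/90% of 20% sulfobutylether-β-cyclodextrin in water or 10% DMSO/30% PEG400/60% water. AUC0–24 came from plasma concentration–time data by the linear trapezoidal rule, averaged for n = 2. Lower detection limit was 1 ng/mL.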

A short description of data set [2]: Half life in Wistar-Hannover rat plasma at 4 mg/kg, po and measured up to 24 hrs by LC/MS-MS analysis. It is filed as ADME, organism-based.
Data set [3] is described as follows: Half life in Wistar-Hannover rat plasma at 1 mg/kg, iv and measured up to 24 hrs by LC/MS-MS analysis. It is filed as ADME, organism-based. In a few lines:
(§1)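 Male Wistar-Hannover rats (240–350 g) with jugular vein cannulas, dosed 1 mg/kg IV (2 mL/kg) or PO. IV vehicle was 10% DMSO/90% of 20% sulfobutylether-β-cyclodextrin in water, or 10% DMSO/30% PEG400/60% water. Plasma was analysed by LC-MS/MS. Parameters come from plasma concentration–time data, n = 2: Cmax observed directly, AUC0-24 by the linear trapezoidal rule, CL = IV dose/AUC, Vss = dose/(AUC × elimination rate constant).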

A short description of data set [4]: Apparent volume of distribution at steady state in Wistar-Hannover rat plasma at 1 mg/kg, iv and measured up to 24 hrs by LC/MS-MS analysis. The settings on record: read-out: Vdss(app). Format: ADME, organism-based. The essentials: as §1
A short description of data set [5]: Clearance in Wistar-Hannover rat plasma at 1 mg/kg, iv and measured up to 24 hrs by LC/MS-MS analysis. It is filed as ADME, organism-based. The essentials:
as §1

Data set [6] can be described thus: Drug uptake in Wistar-Hannover rat assessed as plasma concentration at 30 mg/kg, po after 6 hrs by LC/MS-MS analysis. Format: ADME, organism-based. In a few lines:
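Male Wistar-Hannover rats, n = 2 or 3, given an oral suspension in 0.5% methyl cellulose with 0.1% Tween 80; one compound was dosed as the HCl salt. Total plasma and liver concentrations were measured 6 h post-dose. Kp = liver/plasma total concentration. Kpu,u uses fu values from equilibrium dialysis.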

The nature of data set [7]: Metabolic intrinsic clearance in human hepatocytes assessed per million cells incubated for 2 hrs. Format: ADME, cell-based, Hepatocyte. To be noted: read-out: CLH. In a few lines:
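Cryopreserved human hepatocytes incubated for 2 h. In vitro half-lives scaled to intrinsic clearance, expressed per 10^6 cells.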

The nature of data set [8]: Octanol-water partition coefficient, logD of compound at pH 7.4 at 0.5 to 2 mg incubated for 1 hr by HPLC based shake-flask method. Format: physicochemical. The settings on record: dose 0.5-2 mg. In a few lines:
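Shake-flask octanol/water partition at pH 7.4.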

Data set [9] can be described thus: Apparent permeability in MCDKII-LE cells at 2 uM incubated for 30 mins. Format: ADME, cell-based, Canis lupus familiaris, MDCKII-LE. To be noted: dog, MDCK. In a few lines: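 MDCK-LE (low-efflux) cell monolayers with a 30 min pre-incubation. Read-out is apparent passive permeability (Papp, 10^-6 cm/s).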
The target of the next data set is Acetyl-CoA carboxylase 2 (Homo sapiens, UniProt O00763). Nature of the data set: Inhibition of recombinant human ACC2 using acetyl coA as substrate incubated for 1 hr by transcreener fluorescence polarization assay. The essentials: (§2)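 Recombinant human enzyme, Transcreener assay run per an earlier protocol. IC50 is the geometric mean of at least three replicates, also given as pIC50 ± SD.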

The target in a further data set is Acetyl-CoA carboxylase 1 (Homo sapiens, UniProt Q13085). Nature of the data set: Inhibition of recombinant human ACC1 using acetyl coA as substrate incubated for 1 hr by transcreener fluorescence polarization assay. The essentials:
as §2

The nature of data set [10]: Fraction unbound in rat liver by equilibrium dialysis method. (In general: In equilibrium dialysis only unbound substance equilibrates across the membrane.)
A further data set is filed under the species Rattus norvegicus. Nature of the data set: Fraction unbound in rat plasma by equilibrium dialysis method.
Data set [11] can be described thus: Inhibition of DNL in Sprague-Dawley rat assessed as reduction in DNL level in bone marrow at 300 mg/kg, po pretreated with 1 hr followed by [14C]-acetate treatment and measured after 1 hr relative to control. It is filed as functional. To be noted: time 2 hrs. The essentials: (§3)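 Sprague-Dawley rats given single oral doses of 0.03–300 mg/kg in 0.5% methyl cellulose vehicle, n = 16 per dose. Read-out is incorporation of 14C-acetate into lipids in liver, bone marrow and lung, measured at 2 h post-dose relative to vehicle. Data are mean ± SEM. EC50 is reported with a 95% confidence interval.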

Data set [12] can be described thus: Inhibition of DNL in po dosed Sprague-Dawley rat assessed as reduction in DNL level in liver pretreated with one hr followed by [14C]-acetate treatment and measured after 1 hr. Format: functional, organism-based. The essentials: as §3
For a further data set, the target named is Bile salt export pump (Homo sapiens, UniProt O95342). Nature of the data set: Inhibition of human BSEP expressed in baculovirus infected Hi5 insect cells in presence of taurocholic acid by LC-MS/MS analysis.
The test system of another data set is TK6. Nature of the data set: Genotoxicity in human TK6 cells in presence of (aroclor-induced rat liver S9 fraction/NADPH by micronucleus test. It is filed as toxicity, cell-based. In a few lines:
(§4)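 In vitro micronucleus assay in Chinese hamster ovary or TK6 cells, run with and without metabolic activation by aroclor-induced rat liver S9 fraction plus NADPH.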

Data set [13] relates to CHO. Nature of the data set: Genotoxicity in CHO cells in presence of (aroclor-induced rat liver S9 fraction/NADPH by micronucleus test. Format: toxicity, cell-based, Cricetulus griseus. The settings on record: chinese hamster. In a few lines: as §4
Data set [14] relates to CHO. Nature of the data set: Genotoxicity in CHO cells by micronucleus test. To be noted: chinese hamster. Format: toxicity, cell-based, Cricetulus griseus. The essentials: as §4
A short description of data set [15]: Genotoxicity in Salmonella typhimurium TA1535 by Ames test. Format: toxicity. The settings on record: salmonella enterica subsp. enterica serovar typhimurium. In a few lines:
(§5)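 Ames test in Salmonella strains TA98, TA100, TA1535 and TA1537, run with and without aroclor-induced rat liver S9 plus NADPH.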

The nature of data set [16]: Genotoxicity in Salmonella typhimurium TA100 by Ames test. To be noted: salmonella enterica subsp. enterica serovar typhimurium. It is filed as toxicity. The essentials:
as §5
On the technique in general: In the Ames test, an excess of revertant colonies over the control signals mutagenicity.

In data set [17] the target is UDP-glucuronosyltransferase 2B15 (Homo sapiens, UniProt P54855). Nature of the data set: Inhibition of UGT2B15 in human liver microsomes in presence of UDPGA by LC-MS/MS analysis. It is filed as ADME. On the technique in general: Microsomes from liver hold many membrane-bound enzymes, among them those of drug oxidation.
A short description of data set [18]: Induction of CYP1A2 mRNA expression in human hepatocytes at 0.5 to 200 uM. It is filed as ADME, cell-based, Hepatocyte. The settings on record: dose 0.5-200 µM. The essentials:
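Individual human hepatocyte lots treated at 0.5–200 µM. Read-out is messenger RNA levels of CYP1A2 and CYP3A4.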

In a further data set the target is Cytochrome P450 2C19 (Homo sapiens, UniProt P33261). Nature of the data set: inhibition of CYP2C19 in human liver microsomes. Format: ADME.
Data set [19] is described as follows: Thermodynamic solubility of the compound at pH 1.2 after 24 hrs. Format: physicochemical. To be noted: buffer, read-out: Therm_solubility.
Data set [20] can be described thus: Ratio of drug uptake in Wistar-Hannover rat unbound liver to plasma concentration at 10 mg/kg, po after 6 hrs by LC/MS-MS analysis. To be noted: other tissue. Format: ADME, organism-based. The essentials: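 Male Wistar-Hannover rats (n = 2 or 3) dosed orally as a suspension in 0.5% methyl cellulose with 0.1% Tween 80. Total plasma and liver concentrations taken 6 h post-dose. Converted to unbound values using fraction unbound in plasma and liver from equilibrium dialysis. Kpu,u = ratio of mean free liver to free plasma concentration.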

In data set [21] the target is P-glycoprotein 1 (Homo sapiens). Nature of the data set: Inhibition of human ABCB1 expressed in MDCK2-LE cells in presence of […].

Sequence of Acetyl-CoA carboxylase 2 (O00763 whole entry): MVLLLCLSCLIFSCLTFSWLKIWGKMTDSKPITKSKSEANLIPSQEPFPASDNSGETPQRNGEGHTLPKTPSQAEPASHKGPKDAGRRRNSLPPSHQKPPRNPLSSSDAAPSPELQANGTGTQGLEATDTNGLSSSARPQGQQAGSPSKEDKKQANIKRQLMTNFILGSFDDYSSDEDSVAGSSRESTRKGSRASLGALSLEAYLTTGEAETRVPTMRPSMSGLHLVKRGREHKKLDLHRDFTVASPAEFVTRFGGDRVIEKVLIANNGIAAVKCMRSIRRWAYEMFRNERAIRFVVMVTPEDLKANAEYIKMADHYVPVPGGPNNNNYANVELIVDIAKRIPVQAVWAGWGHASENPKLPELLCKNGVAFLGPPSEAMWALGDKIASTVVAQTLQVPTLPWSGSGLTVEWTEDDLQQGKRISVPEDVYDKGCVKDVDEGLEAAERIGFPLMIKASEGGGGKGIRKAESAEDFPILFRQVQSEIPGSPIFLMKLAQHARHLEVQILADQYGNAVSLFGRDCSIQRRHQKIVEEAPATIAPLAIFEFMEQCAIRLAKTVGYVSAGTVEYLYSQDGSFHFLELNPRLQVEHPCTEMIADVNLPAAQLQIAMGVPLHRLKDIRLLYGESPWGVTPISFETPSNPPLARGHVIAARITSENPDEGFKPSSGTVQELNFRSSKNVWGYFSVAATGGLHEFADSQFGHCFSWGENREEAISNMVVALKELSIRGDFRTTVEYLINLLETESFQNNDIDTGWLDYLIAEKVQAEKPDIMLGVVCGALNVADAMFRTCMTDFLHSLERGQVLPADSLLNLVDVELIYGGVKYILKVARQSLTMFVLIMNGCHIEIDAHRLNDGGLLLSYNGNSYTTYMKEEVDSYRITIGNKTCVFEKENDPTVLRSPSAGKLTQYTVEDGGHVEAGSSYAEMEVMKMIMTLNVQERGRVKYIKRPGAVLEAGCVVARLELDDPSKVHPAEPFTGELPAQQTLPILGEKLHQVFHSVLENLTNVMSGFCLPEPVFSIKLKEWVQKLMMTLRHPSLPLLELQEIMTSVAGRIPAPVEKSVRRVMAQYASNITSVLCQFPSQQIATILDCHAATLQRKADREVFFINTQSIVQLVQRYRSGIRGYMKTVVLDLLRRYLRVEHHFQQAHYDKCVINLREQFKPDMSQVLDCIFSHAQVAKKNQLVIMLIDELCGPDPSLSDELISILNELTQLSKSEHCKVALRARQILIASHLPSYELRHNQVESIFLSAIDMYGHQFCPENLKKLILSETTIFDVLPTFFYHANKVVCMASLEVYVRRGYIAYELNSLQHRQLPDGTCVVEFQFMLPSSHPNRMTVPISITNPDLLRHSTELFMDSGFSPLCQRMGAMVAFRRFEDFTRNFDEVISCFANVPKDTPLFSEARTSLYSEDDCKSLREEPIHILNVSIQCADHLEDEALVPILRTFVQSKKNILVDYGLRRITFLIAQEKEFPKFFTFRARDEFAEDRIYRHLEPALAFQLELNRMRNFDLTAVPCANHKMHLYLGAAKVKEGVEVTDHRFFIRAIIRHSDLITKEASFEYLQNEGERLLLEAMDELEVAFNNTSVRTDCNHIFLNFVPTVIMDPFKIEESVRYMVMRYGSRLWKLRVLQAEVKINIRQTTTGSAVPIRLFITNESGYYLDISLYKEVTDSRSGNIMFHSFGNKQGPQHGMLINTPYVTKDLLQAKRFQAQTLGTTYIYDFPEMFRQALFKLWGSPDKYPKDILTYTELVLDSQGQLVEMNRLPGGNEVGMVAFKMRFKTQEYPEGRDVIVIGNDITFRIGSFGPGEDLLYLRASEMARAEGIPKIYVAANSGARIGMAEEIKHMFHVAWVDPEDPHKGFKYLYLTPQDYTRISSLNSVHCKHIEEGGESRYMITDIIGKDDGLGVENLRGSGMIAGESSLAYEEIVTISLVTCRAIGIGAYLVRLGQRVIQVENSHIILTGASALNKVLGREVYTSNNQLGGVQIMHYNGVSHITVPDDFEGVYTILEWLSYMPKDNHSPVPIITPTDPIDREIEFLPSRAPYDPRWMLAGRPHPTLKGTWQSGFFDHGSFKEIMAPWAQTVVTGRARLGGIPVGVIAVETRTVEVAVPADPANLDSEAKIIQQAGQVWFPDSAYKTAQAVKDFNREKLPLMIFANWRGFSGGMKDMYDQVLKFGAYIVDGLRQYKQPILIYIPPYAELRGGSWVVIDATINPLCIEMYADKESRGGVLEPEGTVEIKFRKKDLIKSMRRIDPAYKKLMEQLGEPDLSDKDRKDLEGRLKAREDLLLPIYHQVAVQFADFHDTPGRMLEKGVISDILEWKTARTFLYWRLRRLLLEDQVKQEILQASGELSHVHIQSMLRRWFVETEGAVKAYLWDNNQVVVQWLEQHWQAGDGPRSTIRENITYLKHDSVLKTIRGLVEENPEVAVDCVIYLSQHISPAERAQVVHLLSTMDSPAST
Sequence of Cytochrome P450 2C19 (P33261 whole entry): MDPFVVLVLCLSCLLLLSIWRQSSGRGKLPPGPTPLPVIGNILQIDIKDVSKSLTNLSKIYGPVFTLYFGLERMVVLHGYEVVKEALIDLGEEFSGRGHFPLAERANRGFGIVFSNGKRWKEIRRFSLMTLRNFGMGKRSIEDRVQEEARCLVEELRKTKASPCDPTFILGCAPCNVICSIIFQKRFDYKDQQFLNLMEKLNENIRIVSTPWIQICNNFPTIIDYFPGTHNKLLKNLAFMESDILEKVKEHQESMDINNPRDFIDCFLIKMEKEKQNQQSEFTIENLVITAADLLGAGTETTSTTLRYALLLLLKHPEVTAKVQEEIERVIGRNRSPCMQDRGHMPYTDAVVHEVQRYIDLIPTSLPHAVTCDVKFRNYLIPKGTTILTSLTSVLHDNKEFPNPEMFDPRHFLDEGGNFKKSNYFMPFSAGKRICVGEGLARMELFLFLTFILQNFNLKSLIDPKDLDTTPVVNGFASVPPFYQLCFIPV
Sequence of UDP-glucuronosyltransferase 2B15 (P54855 whole entry): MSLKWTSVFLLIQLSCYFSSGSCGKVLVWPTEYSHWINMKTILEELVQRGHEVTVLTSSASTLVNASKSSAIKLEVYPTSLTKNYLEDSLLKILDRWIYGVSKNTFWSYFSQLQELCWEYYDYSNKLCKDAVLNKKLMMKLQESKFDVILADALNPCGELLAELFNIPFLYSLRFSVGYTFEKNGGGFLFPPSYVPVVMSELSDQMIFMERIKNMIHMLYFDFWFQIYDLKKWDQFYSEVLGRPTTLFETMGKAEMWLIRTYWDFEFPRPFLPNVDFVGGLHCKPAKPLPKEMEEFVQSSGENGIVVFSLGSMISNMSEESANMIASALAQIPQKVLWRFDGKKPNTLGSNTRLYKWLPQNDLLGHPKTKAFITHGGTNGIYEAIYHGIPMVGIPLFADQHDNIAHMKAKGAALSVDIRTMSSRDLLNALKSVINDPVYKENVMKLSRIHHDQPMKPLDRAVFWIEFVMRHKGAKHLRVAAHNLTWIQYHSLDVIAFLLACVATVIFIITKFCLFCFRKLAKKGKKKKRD
Sequence of Bile salt export pump (O95342 whole entry): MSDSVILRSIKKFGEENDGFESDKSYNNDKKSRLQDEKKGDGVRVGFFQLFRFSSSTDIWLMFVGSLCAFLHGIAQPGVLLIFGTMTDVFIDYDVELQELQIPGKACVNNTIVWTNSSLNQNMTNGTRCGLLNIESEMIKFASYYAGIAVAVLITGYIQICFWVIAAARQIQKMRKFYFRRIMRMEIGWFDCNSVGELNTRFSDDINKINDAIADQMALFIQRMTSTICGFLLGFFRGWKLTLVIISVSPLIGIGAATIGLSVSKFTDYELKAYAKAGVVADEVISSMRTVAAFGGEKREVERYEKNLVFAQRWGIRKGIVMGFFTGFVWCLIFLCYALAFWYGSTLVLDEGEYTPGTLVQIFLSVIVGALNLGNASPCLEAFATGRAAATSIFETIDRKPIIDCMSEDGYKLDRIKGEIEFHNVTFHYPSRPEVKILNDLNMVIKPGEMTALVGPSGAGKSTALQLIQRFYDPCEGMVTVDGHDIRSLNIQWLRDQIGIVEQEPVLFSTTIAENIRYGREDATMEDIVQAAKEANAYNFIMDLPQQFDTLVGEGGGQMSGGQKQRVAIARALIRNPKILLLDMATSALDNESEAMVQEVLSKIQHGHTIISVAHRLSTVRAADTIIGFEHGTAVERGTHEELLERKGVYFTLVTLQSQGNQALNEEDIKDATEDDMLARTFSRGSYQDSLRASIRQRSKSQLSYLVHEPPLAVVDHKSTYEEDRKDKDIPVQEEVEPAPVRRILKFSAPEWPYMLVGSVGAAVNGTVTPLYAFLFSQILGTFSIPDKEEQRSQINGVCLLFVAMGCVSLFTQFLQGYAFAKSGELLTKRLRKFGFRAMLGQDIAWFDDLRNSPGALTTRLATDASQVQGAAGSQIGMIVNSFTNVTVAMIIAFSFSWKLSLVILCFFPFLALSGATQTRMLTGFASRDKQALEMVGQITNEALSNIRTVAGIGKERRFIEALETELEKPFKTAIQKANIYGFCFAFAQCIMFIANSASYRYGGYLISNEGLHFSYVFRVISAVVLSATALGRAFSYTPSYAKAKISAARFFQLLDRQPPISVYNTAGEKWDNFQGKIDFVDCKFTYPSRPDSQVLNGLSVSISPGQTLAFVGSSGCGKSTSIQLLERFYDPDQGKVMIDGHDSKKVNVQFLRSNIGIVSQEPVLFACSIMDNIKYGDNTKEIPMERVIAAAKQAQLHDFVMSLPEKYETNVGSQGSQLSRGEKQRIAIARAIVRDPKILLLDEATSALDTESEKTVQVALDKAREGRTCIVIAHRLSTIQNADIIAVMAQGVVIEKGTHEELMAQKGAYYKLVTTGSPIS

`COc1cc(C(=O)N2CCC3(CC2)CC(=O)c2nn(C(C)(C)C)cc2O3)cc(-c2ccc(C(=O)O)cc2)n1` came in with an AUC(0-t) in data set [1] of 299 ng·h/mL. The half-life is 5.7 h in data set [2] and 3.5 h in data set [3]. Moreover, the Vd in [4] was found to be 4.1 L/kg. In data set [5], this compound registered a clearance of 54.5 mL/min/kg. Moreover, in data set [6], the concentration at 6 h came to 41.7 ng/mL. Besides, in [7], the hepatocyte CLint is < 3 µL/min/1e6 cells. The compound further registered a logD at 1 h in data set [8] of 0.5. In addition, the Papp at 0.5 h, 2 µM in data set [9] was determined as 2 ×10⁻⁶ cm/s. For the same compound, the figures for the IC50 at Acetyl-CoA carboxylase 2 and at Acetyl-CoA carboxylase 1 were 13 nM and 22 nM, respectively. Also, the figures for the fraction unbound (in data set [10]; in the data set listed under Rattus norvegicus) were 0.07 and 0.17, respectively.

For `COc1cc(C(=O)N2CCC3(CC2)CC(=O)c2c(cnn2C(C)C)C3)cc(-c2ccc(C(=O)O)cc2)n1` [CLESACOSTAT], the inhibition in vivo at 300 mg/kg in [11] stood at 33%. The EC50 in data set [12] was determined as 5.4 nM. For the same compound, the IC50 is 94000 nM at Bile salt export pump; > 20000 nM in data set [17]; > 50000 nM against Cytochrome P450 2C19; 26 nM on Acetyl-CoA carboxylase 2; 33 nM at Acetyl-CoA carboxylase 1; 39000 nM in [21]. In addition, the Activity entry in the data set with TK6 is reported as “Non-Toxic”; in the data set with CHO [13], “Non-Toxic”; in the data set on CHO [14] it was “Non-Toxic”; in data set [15], “Non-Toxic”; in [16] it was “Non-Toxic”; in [18], “Not Active”. Besides, the solubility thermodynamic at 24 h in data set [19] was 8 µM (≈ 4.02 µg/mL). The AUC(0-t) in data set [1] came out at 965 ng·h/mL. For the same compound, the half-life in data set [3] is 8.6 h. For the same compound, in data set [4], the Vd worked out at 7.2 L/kg. This compound also came in with a clearance in [5] of 16 mL/min/kg. Moreover, the Ratio in data set [20] turned out to be 132. In data set [7], the hepatocyte CLint was < 3 µL/min/1e6 cells. The compound also registered a logD at 1 h in data set [8] of 1.1. The Papp at 0.5 h, 2 µM in data set [9] is 14 ×10⁻⁶ cm/s. The fraction unbound was 0.066 in [10] and 0.0392 in the data set listed under Rattus norvegicus.

For orientation: AUC(0-t) means the area under the concentration-time curve up to a stated or last time point. Low values mean low exposure, high ones high exposure. A word on the half-life: it is how long it takes for the measured level to halve. In general, clearance refers to the rate of elimination divided by the concentration. The term logD denotes the decadic logarithm of the distribution of all forms, ionised or not, between an organic phase and buffer at a given pH. Low readings indicate a more hydrophilic compound, high ones a more lipophilic compound. The term Papp denotes the rate of passage across a membrane or cell layer, normalised by area and donor concentration. One may read the IC50 as the concentration at which inhibition is half-maximal. By fraction unbound is commonly meant free concentration divided by total concentration. One may read the inhibition in vivo as the percentage by which the read-out fell short of the control. What is called EC50 is the concentration at which the effect is half-maximal.
